# Compound activity from PubChem.
# TDP2 absorb – TDP2 (human) inhibition, absorbance primary screen; AID 720702; inhibition, % at 12.8 µM; 370,000 tested, 0.34% active; recombinant TDP2, T5PNP hydrolysis, p-nitrophenol absorbance 415 nm;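 active means inhibition above the mean of all tested compounds plus 3 SD, set per campaign, cut at about 25% in these data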;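 further: 0% = DMSO with enzyme and 100% = buffer with substrate but no TDP2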
#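 Evaluation: % inhibition relative to enzyme-containing and enzyme-free wells. Material: recombinant human TDP2. Benchmarks: enzyme-free and DMSO wells. Timing: enzyme reaction with compound for 2 h at 37 °C. Compound dosing: 12.8 µM only. Measured by: p-Nitrophenol epi absorbance. Reagent: T5PNP substrate at 5 mM, a TopII-DNA adduct mimic. Replication: single well per compound.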
# CTSL1 counter – blocks F. hepatica cathepsin L1 in PFM18AAP counter-screen | inhibition, % at 5.96 µM | 300,000 tested, 0.49% active | AID 1906 | recombinant F. hepatica cathepsin L1, Z-Leu-Arg-MCA fluorescence;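 active means inhibition above the mean of all tested compounds plus 3 SD, set per screening campaign, cut at about 17% in these data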;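 further: 0% = plate median of test compound wells and 100% = 1 µM Z-Phe-Ala-diazomethylketone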
# GSTO1 inh – GSTO1 inhibition, counter-screen for RBBP9 inhibitors; P78417; recombinant GSTO1, activity-based probe fluorescence polarization; 300,000 tested, 1.1% active; inhibition, % at 5.96 µM;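 active means inhibition above the campaign mean inhibition plus 3 SD, cut at about 35% in these data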;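 further: 0% = GSTO1-1 with DMSO and 100% = wells lacking GSTO1-1 enzyme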
# PAD4 inh – inhibitors of human PAD4 | recombinant PAD4, RCA probe fluorescence polarization | 330,000 tested, 0.41% active | inhibition, % at 6.36 µM;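 active means percent inhibition above a cutoff equal to the mean of all tested compounds plus 3 SD, cut at about 15% in these data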;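 further: 0% = PAD4 with RCA probe and DMSO and 100% = probe without PAD4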
# Target sequence (Q9UM07 whole entry, looked up): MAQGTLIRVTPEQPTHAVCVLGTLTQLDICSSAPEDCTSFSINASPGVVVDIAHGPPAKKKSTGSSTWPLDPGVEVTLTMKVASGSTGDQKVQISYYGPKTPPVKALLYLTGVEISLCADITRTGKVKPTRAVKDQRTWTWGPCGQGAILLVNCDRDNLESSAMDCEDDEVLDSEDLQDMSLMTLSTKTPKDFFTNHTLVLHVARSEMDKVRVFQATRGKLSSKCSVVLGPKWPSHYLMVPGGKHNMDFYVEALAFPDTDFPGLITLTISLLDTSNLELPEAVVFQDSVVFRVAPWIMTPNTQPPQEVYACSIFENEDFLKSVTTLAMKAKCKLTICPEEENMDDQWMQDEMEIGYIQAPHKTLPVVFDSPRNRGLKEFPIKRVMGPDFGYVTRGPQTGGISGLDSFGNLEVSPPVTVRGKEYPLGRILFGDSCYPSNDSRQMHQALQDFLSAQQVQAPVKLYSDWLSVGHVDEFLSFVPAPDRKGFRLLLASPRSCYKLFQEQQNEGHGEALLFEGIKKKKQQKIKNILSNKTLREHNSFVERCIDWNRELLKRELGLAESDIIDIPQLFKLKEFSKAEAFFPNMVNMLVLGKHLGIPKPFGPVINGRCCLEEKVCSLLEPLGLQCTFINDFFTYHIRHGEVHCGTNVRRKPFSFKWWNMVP
# PRMT1 inh – blocks human protein arginine methyltransferase 1; Q99873; recombinant PRMT1, activity-based probe fluorescence polarization; inhibition, % at 2.79 µM; 370,000 tested, 1.3% active;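 active means inhibition above about 21% made by adding two undisclosed values, limit read from the data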
# GSTO1 confirm – GSTO1 (human) inhibition, confirmation; AID 2176; 2,400 tested, 54% active; recombinant GSTO1, probe fluorescence polarization; inhibition, % at 5.96 µM; shares compounds with GSTO1 inh;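 active means inhibition above the primary screen's cutoff, its mean inhibition plus 3 SD, cut at about 35% in these data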;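 further: loss of polarization as inhibitors block binding of rhodamine sulfonate ester activity probe; 0% = GSTO1 with DMSO and 100% = wells lacking GSTO1 enzyme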
# GSTO1 ABPP inh – GSTO1 (human) inhibition by gel ABPP; shares compounds with GSTO1 inh; recombinant GSTO1, gel ABPP SE-Rh probe fluorescence; inhibition, % at 1 µM; 130 tested, 30% active;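 active means inhibition of the enzyme GSTO1 above about 75%, limit read from the data; inactive means inhibition below that limit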
# The depositor's hits bear a star; x = no result shown. An excerpt weighted towards active compounds, which were near 2.5% of everything screened.
SMILES,TDP2 absorb,CTSL1 counter,GSTO1 inh,PAD4 inh,PRMT1 inh,GSTO1 confirm,others
Nc1[nH]c(C(=O)c2ccccc2)c(-c2ccc3ccccc3c2)c1C(=O)NCCc1ccc(Cl)cc1,-10,x,x,x,19,x,
O=[N+]([O-])c1ccc(O)c(C=Nc2cccc3ccccc23)c1,-9,-1,52*,-11,1,16,
O=C(O)C1Nc2ccc(OC(F)(F)F)cc2C2C=CCC12 (stereo unspecified),x,-4,48*,1,x,19,
O=C1C(NS(=O)(=O)c2cccs2)=C(N2CCN(c3cccc(Cl)c3)CC2)C(=O)c2ccccc21,4,-1,50*,-12,11,14,
CCCCOc1ccc(-c2ncc(C(=O)O)c(C)n2)cc1,-4,8,43*,-1,-1,5,
O=C(Nc1nc(-c2ccccn2)cs1)c1cc2ccccc2o1,0,-1,48*,-6,-5,39*,
O=C(O)/C=C\C(=O)Nc1ccc(N2CCN(c3ccc(Cl)cc3)CC2)cc1,2,3,59*,2,3,8,
COC(=O)[C@]12C[C@H](CC(=O)NCCCN3CCCC3=O)C(=O)N(Cc3ccco3)C1=C[C@H](COCc1ccccc1)O[C@@H]2C,-8,x,x,x,2,x,
CCOC(=O)N1CCC(N2C(=O)c3ccccc3C2Nc2cc(C(=O)OC)cc(C(=O)OC)c2)CC1 (stereo unspecified),-13,-2,59*,-1,-3,-1,
CC(C)[C@@H](CO)N1Cc2nnn(Cc3ccccc3)c2-c2ccccc2S1(=O)=O,-6,x,x,x,1,x,
COC(C[C@@H]1O[C@H]1[C@H](O)[C@@H](C)OCc1ccccc1)OC,x,-2,40*,1,x,7,
COc1ccc(Oc2ccc(C(F)(F)F)cc2NC(=O)CC(CC(=O)O)c2ccccc2)cc1 (stereo unspecified),1,4,43*,4,0,2,
NC1=NC(=O)/C(=C\c2cc([N+](=O)[O-])ccc2Cl)S1,8,-2,46*,4,2,11,
O=C(CCl)N1c2ccccc2SCC1c1ccccc1 (stereo unspecified),13,-1,86*,4,-1,94*,GSTO1 ABPP inh=75*
COC[C@@H](O)[C@H]1OCc2cccc(OC)c2[C@@H]1/C=C/c1ccccc1,-4,x,x,x,-2,x,
CCOc1ccc(C(c2c(C)[nH][nH]c2=O)c2c(C)[nH][nH]c2=O)cc1OC,0,7,42*,7,0,1,
O=C(COC(=O)Cc1ccsc1)NNC(=O)c1ccccc1,-4,x,x,2,3,x,
CCOC(=O)C1=C(c2ccccc2)OC(N)=C(C#N)C1c1ccc(Cl)s1 (stereo unspecified),1,6,28,1,1,x,
CC(NC(=O)c1cccs1)c1ccccc1 (stereo unspecified),-9,-2,63*,1,6,5,
CC1(OC(=O)c2cccs2)C(=O)C=C2C=C3CCCN3C=C2C1=O (stereo unspecified),x,3,60*,15*,x,62*,
O=C(NCCc1ccccc1)OCc1cn(Cc2ccc(Cl)cc2)nn1,-1,x,x,x,2,x,
COCCNC(=O)NC1(C(F)(F)F)Oc2ccc(Cl)cc2O1 (stereo unspecified),2,-2,38*,2,4,5,
O=C(CSc1nnc(-c2ccc(Cl)cc2)n1Cc1ccco1)Nc1ccc(S(=O)(=O)Nc2nccs2)cc1,-2,x,x,x,19,x,
O=C(NC1CCCCN(Cc2cccc(Cl)c2)C1=O)c1ccc(-c2ccccc2)cc1 (stereo unspecified),10,x,x,x,-2,x,
Cc1nnc(SCC(=O)Nc2cc(S(=O)(=O)N3CCOCC3)ccc2C)s1,-5,x,x,x,0,x,
SMILES,TDP2 absorb,CTSL1 counter,GSTO1 inh,PAD4 inh,PRMT1 inh,GSTO1 confirm,others
COC(=O)CCC(=O)OC1(C)C(=O)C=C2C=C(C3CC3)N(c3cccc(C#N)c3)C=C2C1=O (stereo unspecified),7,-3,58*,-11,8,8,
COCCNC(=S)N=Nc1c(O)[nH]c2ccc([N+](=O)[O-])cc12,-3,3,10,1,-1,x,
CCn1nc(C)cc1C(=O)N1CCCC(N2CCN(c3cccc(Cl)c3)CC2)C1 (stereo unspecified),4,0,47*,-3,0,6,
Oc1ccc(O)c(-c2cnns2)c1,6,-1,89*,0,15,-5,
O=C(O)C1Cc2ccccc2CN1C(=O)CCl (stereo unspecified),-1,5,70*,-10,1,98*,GSTO1 ABPP inh=82*
COC(=O)C[C@H]1CC[C@H]2[C@H](COc3ccc(NC(=O)c4ccccc4F)cc3C(=O)N2C)O1,3,x,x,x,1,x,
CC(=O)c1cc2c(cc1NC(=O)c1cccc(S(=O)(=O)N3CCN(C)CC3)c1)OCO2,-10,10,61*,-15,0,22,
CCNC(=O)COC(=O)c1cc(-c2ccco2)nc2ccccc12,2,-4,41*,3,38*,8,
CC(C)(C)c1ccc(-c2nnc(SCC(=O)Nc3cccc4ccccc34)n2Cc2ccco2)cc1,-3,x,x,x,-1,x,
CCOC(=O)CC[C@@H]1CC[C@]2(CCCN(C(=O)c3cccnc3)C2)O1,8,x,x,x,0,x,
Nc1cc(=O)[nH]c(SCC(=O)Nc2cccc(Cl)c2)n1,-1,-2,-6,-2,2,x,
CCOC(=O)Cn1cc(CN2C(C(=O)OC)CN(C3CC3)CCS2(=O)=O)nn1 (stereo unspecified),5,x,x,x,-4,x,
C[C@H]1[C@@H](NC(=O)Cc2ccsc2)CC[C@@]23CCCN2C(=O)CCC[C@@H]13,16,x,x,x,-5,x,
Cc1nnc(NC(=O)c2cc(-c3ccco3)nc3ccccc23)s1,-1,5,40*,-8,18,10,
CCOC(=O)C1=NOC(C(=O)NCc2ccccc2)(C(=O)c2ccc(OC)cc2)C1 (stereo unspecified),0,x,x,x,-1,x,
Cc1cc(C)c(NC(=O)CSc2nc3ncc(Br)cc3[nH]2)c(Cl)c1,20,1,22,5,1,x,
COc1cc(C2Nc3cccc4cccc(c34)N2)cc(OC)c1OC(C)=O,-3,1,49*,-7,7,4,
Cn1c(CC(=O)Nc2ccccc2Cl)nnc1SCC(=O)Nc1nncs1,2,2,3,2,-6,x,
CC(=O)NC1=C(N(C)C2CCS(=O)(=O)C2)C(=O)c2ccccc2C1=O (stereo unspecified),11,7,38*,-10,3,4,
COC(=O)c1ccc(=O)c2nc3/c(=C/O)c(O)cc(=O)c3[nH]c12,3,4,75*,14,29*,71*,
CC(C)CC(NC(=O)c1cccs1)c1nnc(SCc2ccc(Cl)c(Cl)c2)n1C (stereo unspecified),-1,2,5,-3,0,x,
COC(=O)CN1C(=O)C2(C(C#N)=C(N)Oc3c2c(C)nn3-c2ccccc2)c2ccccc21 (stereo unspecified),-20,-1,42*,-3,3,15,
O=c1cc(-c2ccc(C3CCCCC3)cc2)[nH][nH]1,3,-3,19,-18,1,x,
